Assay results taken from publication PMC6030940 (International Journal of Nanomedicine, 2018).
“Also recorded” adds a separate entry of the source.

What was measured:
Pgp mRNA in T84 cells = settings: 10 µM, 72 h; cited from earlier work
[1] = tested on: Pgp expression in kidney cancer cells; settings: 5 ng/mL, 72 h; cited from earlier work
[2] = no reference given; cited from earlier work
Pgp [3] = target: T1, Pgp (Homo sapiens, UniProt P08183); experiment: Cellular uptake of Rhodamine123 by MDCK-MDR1 cells; assay type: cell-based; settings: 37°C, 90 min, Figure 2
human Pgp membrane = human Pgp membrane (Homo sapiens, UniProt P08183); experiment: Pgp ATPase activity, Pgp-Glo assay system; settings: 37°C, 120 min
[4] = tested on: intracellular ATP in MDCK-MDR1 cells; experiment: Intracellular ATP level, ATPlite luminescence assay; assay type: cell-based, canine; settings: BS20 5 or 10 µM
Summary of the method: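 MDCK-MDR1 cells were seeded at 1 × 10^4 cells/well, left to adhere overnight, then exposed to the test surfactant at 5 or 10 μM for 3 or 24 h. Cells were lysed by three freeze-thaw cycles in lysis reagent. Substrate reagent was added and plates rocked 10 min at room temperature. ATPlite luminescence was read on a plate reader.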

[5] = tested on: Pgp mRNA expression in MDCK-MDR1 cells; experiment: Pgp mRNA expression, real-time quantitative PCR; assay type: cell-based; settings: normalized to GAPDH
Summary of the method: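 MDCK-MDR1 cells (DMEM, 10% FBS, 37°C, 5% CO2) were exposed to the test surfactant for 3 or 24 h. Total RNA was kit-extracted and reverse-transcribed with gDNA eraser. qPCR ran 95°C 30 s, then 40 cycles of 95°C 5 s and 60°C 30 s, followed by melt-curve analysis. Pgp expression was normalised to GAPDH by the 2−ΔΔCq method.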

[6] = tested on: Pgp protein expression in MDCK-MDR1 cells; experiment: Cellular Pgp protein expression, Western blotting; assay type: cell-based; settings: BS20 5 or 10 µM, 3 h and 24 h
[7] = Morphology and size by scanning electron microscopy; assay type: physicochemical; settings: SEM images
Summary of the method: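 Samples were fixed on SEM stubs with double-sided adhesive tape and coated with Au. They were imaged by scanning electron microscopy at 15 kV acceleration voltage.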

Pgp [8] = target: T1, Pgp; experiment: Cellular uptake of BBR in MDCK-MDR1 cells; assay type: cell-based; settings: BS20 8.1 µM, BBR 100 µM, 37°C, 90 min
[9] = has been reported; cited from earlier work
Pgp [10] = experiment: Bidirectional transport across MDCK-MDR1 cell monolayer; settings: dog, MDCK-MDR1, pH 7.4
P-gp (MDR1) = experiment: as above; settings: dog, MDCK-MDR1, pH 7.4
MDCK-MDR1 cell monolayer = experiment: as above; settings: BBR in the presence of 10 µM verapamil
Caco-2 monolayer = settings: previous study; cited from earlier work

T1 sequence (P08183 whole entry): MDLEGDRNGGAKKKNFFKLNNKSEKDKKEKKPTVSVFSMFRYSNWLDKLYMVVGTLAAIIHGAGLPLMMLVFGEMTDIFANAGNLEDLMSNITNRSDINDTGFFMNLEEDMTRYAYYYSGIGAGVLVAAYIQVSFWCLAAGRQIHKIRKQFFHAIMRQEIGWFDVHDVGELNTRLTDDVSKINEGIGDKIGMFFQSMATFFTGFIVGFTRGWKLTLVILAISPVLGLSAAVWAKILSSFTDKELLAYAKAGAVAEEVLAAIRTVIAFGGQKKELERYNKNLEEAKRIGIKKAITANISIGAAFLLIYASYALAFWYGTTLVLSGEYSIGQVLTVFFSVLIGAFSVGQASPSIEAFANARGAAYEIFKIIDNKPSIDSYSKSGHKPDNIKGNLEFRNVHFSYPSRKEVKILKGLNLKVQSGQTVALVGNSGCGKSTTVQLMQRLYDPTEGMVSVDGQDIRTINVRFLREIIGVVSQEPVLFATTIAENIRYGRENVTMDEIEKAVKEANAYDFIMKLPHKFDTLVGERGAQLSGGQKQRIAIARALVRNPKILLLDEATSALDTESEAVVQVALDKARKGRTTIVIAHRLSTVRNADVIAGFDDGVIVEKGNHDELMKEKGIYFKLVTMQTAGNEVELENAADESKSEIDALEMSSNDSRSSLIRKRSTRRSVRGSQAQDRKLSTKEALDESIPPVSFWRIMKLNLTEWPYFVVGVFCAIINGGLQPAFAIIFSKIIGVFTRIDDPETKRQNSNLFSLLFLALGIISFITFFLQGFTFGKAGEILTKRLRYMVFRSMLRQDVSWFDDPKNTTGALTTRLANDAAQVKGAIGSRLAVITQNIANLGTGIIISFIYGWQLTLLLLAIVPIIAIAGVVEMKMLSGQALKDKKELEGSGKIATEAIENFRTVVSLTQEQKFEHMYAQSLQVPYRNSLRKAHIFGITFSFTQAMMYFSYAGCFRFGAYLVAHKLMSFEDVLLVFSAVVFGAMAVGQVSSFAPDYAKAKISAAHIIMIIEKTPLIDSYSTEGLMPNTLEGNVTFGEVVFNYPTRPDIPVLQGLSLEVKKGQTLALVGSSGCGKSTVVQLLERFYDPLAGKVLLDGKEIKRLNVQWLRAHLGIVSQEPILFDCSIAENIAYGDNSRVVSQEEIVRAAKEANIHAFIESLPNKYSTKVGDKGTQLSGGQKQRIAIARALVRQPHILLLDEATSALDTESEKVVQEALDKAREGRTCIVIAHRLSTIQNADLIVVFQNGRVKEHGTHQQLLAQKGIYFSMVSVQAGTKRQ
Sequence of human Pgp membrane (P08183 whole entry): as above

In the case of `C=C[C@H]1C[N@@]2CC[C@H]1C[C@@H]2[C@@H](O)c1ccnc2ccc(OC)cc12` [quinidine], the “increase of mRNA levels of Pgp” value (Pgp mRNA in T84 cells) is given as 3.8 fold.
In the case of `C/C=C1\NC(=O)[C@H]2CSSCC/C=C/[C@H](CC(=O)N[C@H](C(C)C)C(=O)N2)OC(=O)[C@H](C(C)C)NC1=O` [depsipeptide], the “increased expression levels of Pgp” value [1] is given as 6.3 fold.
In the case of `CC(C)CN(C[C@@H](O)[C@H](Cc1ccccc1)NC(=O)O[C@H]1CCOC1)S(=O)(=O)c1ccc(N)cc1` [amprenavir], the “increase of mRNA levels of Pgp” value (Pgp mRNA in T84 cells) is given as 5.1 fold.
In the case of “D-α-Tocopherol polyethylene glycol 1000 succinate [TPGS]”, the critical micelle concentration [2] is listed as 0.02 mM and the “effect on intracellular accumulation of Rho123” value (Pgp [3]) is listed as “most powerful nonionic surfactant with the function of Pgp inhibition”.
In the case of “polyoxyethylene (20) stearyl ether [BS20]”, the “stimulation of Pgp-ATPase activity vs normal control (basal level)” value (human Pgp membrane; BS20 5 µM) is reported as 3.5 fold, the “stimulation of Pgp-ATPase activity vs normal control (basal level)” value (human Pgp membrane; BS20 10 µM) is reported as 4.5 fold and the “activity of intracellular ATP” value ([4]; 3 h) is reported as “dose-dependently inhibited; also recorded: inhibited the activity of intracellular ATP”. For the same compound, the “activity of intracellular ATP” value ([4]; 24 h) was “reversed to normal level”, the critical micelle concentration [2] was 0.006 mM and the “effect on intracellular accumulation of Rho123” value (Pgp [3]) was “presented the most potency on increasing the intracellular accumulation of Rho123”. The “Pgp mRNA expression” value ([5]; BS20 5 µM, 3 h) was 0.9 fold, the “Pgp mRNA expression” value ([5]; BS20 5 µM, 24 h) was 2.3 fold and the “Pgp mRNA expression” value ([5]; BS20 10 µM, 3 h) was 1.4 fold. The “Pgp mRNA expression” value ([5]; BS20 10 µM, 24 h) was 3.8 fold, the Pgp protein expression [6] was “no significant changes in Pgp protein expression” and the “size by SEM” value [7] was > 5 µm. For the same compound, the “increase of cellular uptake of BBR vs BBR group” value (Pgp [8]) was 4.1 fold.
In the case of `COc1ccc2cc3[n+](cc2c1OC)CCc1cc2c(cc1-3)OCO2` [BBR, Berberine], the oral bioavailability [9] is listed as < 1%, the Papp A→B at 120 min, 10 µM (Pgp [10]) is listed as 0.4 ± 0.01 ×10⁻⁶ cm/s and the Papp B→A at 120 min, 10 µM (Pgp [10]) is listed as 2.85 ± 0.04 ×10⁻⁶ cm/s. For the same compound, the efflux ratio at 120 min, 10 µM (P-gp (MDR1)) was 7.12, the “absorptive quotient (AQ)” value (MDCK-MDR1 cell monolayer) was 0.344 and the “secretory quotient (SQ)” value (MDCK-MDR1 cell monolayer) was 1.16. The “size by SEM” value [7] was 1–2 µm.
In the case of “polyoxyethylene (23) lauryl ether [Brij-35]”, the “permeation of bis(12)-hupyridone through Caco-2 monolayer” value (Caco-2 monolayer) is listed as “significantly increase the permeation”.
